According to ChEMBL document CHEMBL5678818, “Discovery of potent SOS1 inhibitors that block RAS activation via disruption of the RAS-SOS1 interaction” (Proc Natl Acad Sci U S A, 2019):
pIC50: −log10 of the molar value. The source made the active and inactive calls. No cut-off for these calls is given here.

species: Homo sapiens; assay: Stabilization of N-terminal His10-tagged 15N-labeled recombinant human KRAS G12C/C118S mutant (1 to 169 residues) expressed in Escherichia coli/N-terminal His10-tagged wild-type recombinant human SOS1 catalytic domain (564 to 1049 residues) expressed in Escherichia coli at 1 mM incubated for 30 mins by 2D-NMR analysis; details: not given

Row | Structure (SMILES) | Activity
1 | NCCCc1ccc(Cl)cc1 | Active
2 | O=C(CO)N1CCc2ccccc2C1 | inactive

species: Homo sapiens; assay: Stabilization of N-terminal His10-tagged recombinant human KRAS G12C/C118S mutant (1 to 169 residues) expressed in Escherichia coli/Series S C1 sensor chip-immobilized biotinylated N-terminal His10-tagged wild-type recombinant human SOS1 catalytic domain (564 to 1049 residues) expressed in Escherichia coli at 100 to 500 uM measured for 360 secs by SPR analysis; details: dose 100-500 µM, time 360.0 sec
In short: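 SOS1cat is immobilized on the chip, and 250 nM KRASG12C_C118S is flowed over with or without test compound. Compound alone at 100, 250 and 500 µM is also injected to gauge unspecific binding to SOS1cat. Buffer injection serves as the blank.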

Row | Structure (SMILES) | Activity
3 | NCCCc1ccc(Cl)cc1 | Active
4 | O=C(CO)N1CCc2ccccc2C1 | inactive

species: Homo sapiens; assay: Stabilization of N-terminal His10-tagged recombinant human KRAS G12C/C118S mutant (1 to 169 residues) expressed in Escherichia coli/N-terminal His10-tagged wild-type recombinant human SOS1 catalytic domain (564 to 1049 residues) expressed in Escherichia coli by HTRF analysis; details: not given
In short: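 HTRF equilibrium-binding read-out of KRASG12C_C118S with SOS1cat, detected by fluorescently labelled antibodies including a terbium donor. Signal normalized with DMSO control as 100% and no-SOS1cat wells as 0%. Data are mean ± SD, n = 4.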

Row | Structure (SMILES) | Activity
5 | NCCCc1ccc(Cl)cc1 | Active
6 | O=C(CO)N1CCc2ccccc2C1 | inactive

biological target: Son of sevenless homolog 2 (Homo sapiens, UniProt Q07890); assay: Inhibition of N-terminal His10-tagged wild-type recombinant human SOS2 catalytic domain (564 to 1043 residues) expressed in Escherichia coli assessed as reduction in KRAS G12C mutant activation preincubated for 10 mins with KRAS followed by SOS2 addition measured after 30 mins in presence of EDA-GTP-DY-647P1 by HTRF analysis; details: not given

Row | Structure (SMILES) | pIC50
7 | CNCc1ccccc1-c1csc([C@H](C)Nc2nc(C)nc3cc(OC)c(OC)cc23)c1 [BAY-294] | < 4.70

biological target: SOS1-KRAS (Homo sapiens, UniProt Q07889); assay: Inhibition of N-terminal GST-tagged recombinant human KRAS G12C mutant (1 to 169 residues) expressed in Escherichia coli/N-terminal His10-tagged wild-type recombinant human SOS1 catalytic domain (564 to 1049 residues) expressed in Escherichia coli protein-protein interaction preincubated for 2 mins with KRAS followed by SOS1 addition measured after 60 mins in presence of anti-6His-XL665 by HTRF analysis; details: not given

Row | Structure (SMILES) | pIC50
8 | COc1cc2ccnc(N[C@H](C)c3cccc4ccccc34)c2cc1OC | 4.91
9 | COc1cc2nccc(N[C@H](C)c3cccc4ccccc34)c2cc1OC | 5.59
10 | COc1cc2nc(C(F)(F)F)nc(N[C@H](C)c3cccc4ccccc34)c2cc1OC | 5.84
11 | CNCc1ccccc1-c1ccc(C(C)Nc2nc(C)nc3cc(OC)c(OC)cc23)s1 (configuration not stated) | 7.39
12 | COc1cc2nc(C)nc(NC(C)c3ccc(-c4ccccc4CNCC(F)F)s3)c2cc1OC (configuration not stated) | 6.11
13 | COc1cc2nc(C)nc(NC(C)c3ccc(-c4ccccc4CO)s3)c2cc1OC (configuration not stated) | 6.55
14 | CCCCNCc1ccccc1-c1ccc(C(C)Nc2nc(C)nc3cc(OC)c(OC)cc23)s1 (configuration not stated) | 7.01
15 | COc1cc2nc(C)nc(NC(C)c3ccc(-c4ccccc4CN(C)C)s3)c2cc1OC (configuration not stated) | 7.40
16 | COCCNCc1ccccc1-c1ccc(C(C)Nc2nc(C)nc3cc(OC)c(OC)cc23)s1 (configuration not stated) | 7.00
17 | COc1cc2nc(C)nc(NC(C)c3ccc(-c4ccccc4[C@@H](C)N)s3)c2cc1OC (some centres not stated) | 6.70
18 | CCNCc1ccccc1-c1ccc(C(C)Nc2nc(C)nc3cc(OC)c(OC)cc23)s1 (configuration not stated) | 7.26
19 | COc1cc2nc(C)nc(NC(C)c3ccc(-c4ccccc4S(=O)(=O)N(C)C)s3)c2cc1OC (configuration not stated) | 5.67
20 | COc1cc2nc(N(C)C)nc(N[C@H](C)c3cccc4ccccc34)c2cc1OC | 6.10
21 | COc1cc2nc(C)nc(NC(C)c3ccc(-c4ccccc4CN4CCC4)s3)c2cc1OC (configuration not stated) | 7.12

biological target: T1, Guanine nucleotide exchange factor DBS (Homo sapiens, UniProt O15068); assay: Inhibition of human DBS assessed as reduction in CDC42 activation preincubated for 1 min with CDC42 followed by DBS addition measured after 20 mins in presence of EDA-GTP-DY-647P1 by HTRF analysis; details: not given
T1 sequence (O15068 whole entry): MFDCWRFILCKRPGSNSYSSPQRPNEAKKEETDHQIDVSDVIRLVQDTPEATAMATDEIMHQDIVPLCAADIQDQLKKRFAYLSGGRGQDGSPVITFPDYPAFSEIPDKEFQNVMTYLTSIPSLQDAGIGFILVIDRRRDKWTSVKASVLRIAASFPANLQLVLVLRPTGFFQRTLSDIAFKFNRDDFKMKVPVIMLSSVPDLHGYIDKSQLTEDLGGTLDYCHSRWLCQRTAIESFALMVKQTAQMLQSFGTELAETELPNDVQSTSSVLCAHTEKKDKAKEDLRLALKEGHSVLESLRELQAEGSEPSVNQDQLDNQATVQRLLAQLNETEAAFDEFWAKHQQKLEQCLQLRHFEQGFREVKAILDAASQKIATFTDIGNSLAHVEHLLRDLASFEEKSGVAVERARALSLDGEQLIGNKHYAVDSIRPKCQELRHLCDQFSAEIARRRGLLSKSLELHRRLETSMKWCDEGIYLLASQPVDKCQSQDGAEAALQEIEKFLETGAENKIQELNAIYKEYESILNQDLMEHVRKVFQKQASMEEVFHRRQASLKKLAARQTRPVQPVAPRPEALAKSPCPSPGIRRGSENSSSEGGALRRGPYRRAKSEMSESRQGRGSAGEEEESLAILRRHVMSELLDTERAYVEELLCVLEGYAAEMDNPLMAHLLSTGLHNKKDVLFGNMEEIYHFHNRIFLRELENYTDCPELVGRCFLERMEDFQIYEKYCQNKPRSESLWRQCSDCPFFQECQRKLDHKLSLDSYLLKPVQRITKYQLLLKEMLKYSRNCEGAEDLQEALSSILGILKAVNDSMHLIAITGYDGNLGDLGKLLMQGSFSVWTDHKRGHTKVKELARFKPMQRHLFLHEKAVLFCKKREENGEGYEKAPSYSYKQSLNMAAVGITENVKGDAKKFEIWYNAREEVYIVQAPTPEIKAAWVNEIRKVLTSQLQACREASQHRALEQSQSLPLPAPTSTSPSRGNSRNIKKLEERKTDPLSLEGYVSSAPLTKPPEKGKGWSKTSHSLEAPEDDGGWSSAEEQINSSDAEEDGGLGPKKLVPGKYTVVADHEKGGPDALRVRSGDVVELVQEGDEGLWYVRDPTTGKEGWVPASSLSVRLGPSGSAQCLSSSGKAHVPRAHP

Row | Structure (SMILES) | pIC50
22 | CNCc1ccccc1-c1csc([C@H](C)Nc2nc(C)nc3cc(OC)c(OC)cc23)c1 [BAY-294] | < 4.70

biological target: Epidermal growth factor receptor (Homo sapiens, UniProt P00533); assay: Inhibition of human EGFR using biotin-aminohexyl-AEEEEYFELVAKKK as substrate preincubated for 15 mins followed by substrate/ATP addition measured after 20 mins by FRET assay; details: not given

Row | Structure (SMILES) | pIC50
23 | COc1cc2ccnc(N[C@H](C)c3cccc4ccccc34)c2cc1OC | < 4.70
24 | COc1cc2nc(C(F)(F)F)nc(N[C@H](C)c3cccc4ccccc34)c2cc1OC | < 4.70
25 | CNCc1ccccc1-c1csc([C@H](C)Nc2nc(C)nc3cc(OC)c(OC)cc23)c1 [BAY-294] | < 4.70
26 | COc1cc2nc(N(C)C)nc(N[C@H](C)c3cccc4ccccc34)c2cc1OC | < 4.70

biological target: GTPase KRas (Homo sapiens) (UniProt P01116); assay: Stabilization of N-terminal His10-tagged wild-type recombinant human KRAS (1 to 169 residues) expressed in Escherichia coli assessed as change in melting temperature at 100 uM with heating from 25 to 85 degreeC by thermal shift assay; details: not given

Row | Structure (SMILES) | ΔTm [°C]
27 | CNCc1ccccc1-c1csc([C@H](C)Nc2nc(C)nc3cc(OC)c(OC)cc23)c1 [BAY-294] | -0.05

biological target: T2, Son of sevenless homolog 1 (Homo sapiens) (UniProt Q07889); assay: Stabilization of N-terminal His10-tagged wild-type recombinant human SOS1 catalytic domain (564 to 1049 residues) expressed in Escherichia coli assessed as change in melting temperature at 100 uM with heating from 25 to 85 degreeC by thermal shift assay; details: not given
T2 sequence (whole entry): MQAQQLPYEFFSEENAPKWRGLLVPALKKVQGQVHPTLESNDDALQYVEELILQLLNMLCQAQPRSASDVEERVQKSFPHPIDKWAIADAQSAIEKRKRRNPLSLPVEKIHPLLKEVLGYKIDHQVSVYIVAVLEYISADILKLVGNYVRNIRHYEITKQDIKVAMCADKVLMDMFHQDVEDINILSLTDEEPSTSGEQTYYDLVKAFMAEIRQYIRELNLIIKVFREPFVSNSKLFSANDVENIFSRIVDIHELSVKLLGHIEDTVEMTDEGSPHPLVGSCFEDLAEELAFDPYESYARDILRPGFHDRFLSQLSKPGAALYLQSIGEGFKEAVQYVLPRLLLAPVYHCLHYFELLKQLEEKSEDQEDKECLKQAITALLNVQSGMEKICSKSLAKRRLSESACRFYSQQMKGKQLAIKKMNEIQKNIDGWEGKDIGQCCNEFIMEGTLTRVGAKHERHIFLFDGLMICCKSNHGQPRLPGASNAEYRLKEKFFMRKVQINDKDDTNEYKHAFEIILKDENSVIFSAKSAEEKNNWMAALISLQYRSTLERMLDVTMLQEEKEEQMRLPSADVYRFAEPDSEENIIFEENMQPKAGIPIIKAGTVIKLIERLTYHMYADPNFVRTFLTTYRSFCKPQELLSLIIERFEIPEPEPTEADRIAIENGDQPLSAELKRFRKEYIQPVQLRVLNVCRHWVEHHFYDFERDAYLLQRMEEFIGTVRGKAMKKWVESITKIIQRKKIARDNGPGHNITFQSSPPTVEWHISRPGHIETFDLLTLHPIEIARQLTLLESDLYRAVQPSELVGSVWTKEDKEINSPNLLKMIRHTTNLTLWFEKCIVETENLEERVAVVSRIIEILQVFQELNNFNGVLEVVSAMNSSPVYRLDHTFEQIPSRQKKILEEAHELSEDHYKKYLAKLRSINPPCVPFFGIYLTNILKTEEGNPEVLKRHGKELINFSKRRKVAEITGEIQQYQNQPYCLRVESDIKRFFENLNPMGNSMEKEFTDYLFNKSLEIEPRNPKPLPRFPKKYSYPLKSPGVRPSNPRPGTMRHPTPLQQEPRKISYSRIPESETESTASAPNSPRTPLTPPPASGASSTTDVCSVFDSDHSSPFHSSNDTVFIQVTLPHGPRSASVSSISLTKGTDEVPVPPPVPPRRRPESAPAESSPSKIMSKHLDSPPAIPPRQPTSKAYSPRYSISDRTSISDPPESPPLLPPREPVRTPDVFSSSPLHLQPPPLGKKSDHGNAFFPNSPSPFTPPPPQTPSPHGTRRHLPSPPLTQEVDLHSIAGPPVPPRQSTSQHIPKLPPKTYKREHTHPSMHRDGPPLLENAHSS

Row | Structure (SMILES) | ΔTm [°C]
28 | CNCc1ccccc1-c1csc([C@H](C)Nc2nc(C)nc3cc(OC)c(OC)cc23)c1 [BAY-294] | 0.28

system: GTPase KRas (Homo sapiens), P01116 [G12C]; assay: Stabilization of N-terminal GST-tagged recombinant human KRAS G12C mutant (1 to 169 residues) expressed in Escherichia coli assessed as change in melting temperature at 100 uM with heating from 25 to 85 degreeC by thermal shift assay; details: not given

Row | Structure (SMILES) | ΔTm [°C]
29 | CNCc1ccccc1-c1csc([C@H](C)Nc2nc(C)nc3cc(OC)c(OC)cc23)c1 [BAY-294] | -0.6

system: K562; assay: Antiproliferative activity against human K562 cells assessed as inhibition of cell viability incubated for 72 hrs by Cell Titer Glo assay; type: functional, cell-based; details: K562, 72 h
In short: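 K-562 cells (wild-type KRAS, sourced from ATCC) were tested for antiproliferative response.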

Row | Structure (SMILES) | pIC50
30 | CNCc1ccccc1-c1csc([C@H](C)Nc2nc(C)nc3cc(OC)c(OC)cc23)c1 [BAY-294] | 5.12

system: MOLM-13; assay: Antiproliferative activity against human MOLM-13 cells assessed as inhibition of cell viability incubated for 72 hrs by Cell Titer Glo assay; type: functional, cell-based; details: MOLM-13, 72 h

Row | Structure (SMILES) | pIC50
31 | CNCc1ccccc1-c1csc([C@H](C)Nc2nc(C)nc3cc(OC)c(OC)cc23)c1 [BAY-294] | 5.12

system: NCI-H358; assay: Antiproliferative activity against human NCI-H358 cells assessed as inhibition of cell viability incubated for 72 hrs by Cell Titer Glo assay; type: functional, cell-based; details: NCI-H358, 72 h
In short: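 NCI-H358 cells (KRAS G12C mutant) were sourced from ATCC.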

Row | Structure (SMILES) | pIC50
32 | CNCc1ccccc1-c1csc([C@H](C)Nc2nc(C)nc3cc(OC)c(OC)cc23)c1 [BAY-294] | 5.47
